The source made the active and inactive calls. The calls are words filed in the database; no cut-off is given here.
How the values were obtained:
Plasmodium falciparum = experiment: Antimalarial activity against Plasmodium falciparum 3D7 infected in human O positive erythrocytes assessed as reduction of parasite growth after 24 to 44 hrs by Giemsa staining; assay type: functional, organism-based
Outline: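 Sorbitol-synchronized ring-stage 3D7 parasites in O+ erythrocytes (5% v/v suspension, 0.5% parasitemia) exposed to compounds from DMSO stock for 44 h at 37 °C. Growth measured by pLDH ELISA after freeze-thaw hemolysis and by Giemsa thin smears at 24 and 44 h, counting at least 5000 erythrocytes. Expressed as % reduction against medium-only control.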

[1] = Cytotoxicity against Swiss mouse peritoneal macrophages at 20 uM after 5 days by MTT assay; assay type: cell-based, Peritoneal macrophage cell
Outline: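 Thioglycolate-elicited peritoneal macrophages from female Swiss mice, 5 × 10^4/well in RPMI 1640 with 10% FCS, 25 mM Hepes and 2 mM L-glutamine. Washed at 4 h to remove fibroblasts. Drug-containing medium added at 48 h, stopped at day 5. Viability read by MTT.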

[2] = test system: Trypanosoma brucei brucei; experiment: Trypanocidal activity against Trypanosoma brucei brucei by drug incubation infectivity test; assay type: functional; details: read-out: MEC
Leishmania donovani [3] = experiment: Antileishmanial activity against amastigotes forms of Leishmania donovani MHOM/ET/67/HU3 infected in Swiss mouse peritoneal macrophages at 20 uM after 5 days; assay type: functional, organism-based
Outline: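 Peritoneal macrophages from female Swiss mice (18–20 g) infected after 24 h with stationary-phase L. donovani promastigotes at 10 parasites per macrophage. Free promastigotes removed at 18 h, then amastigotes treated. Medium with drug renewed at 48 h, stopped at day 5. Percentage of infected macrophages scored microscopically after Giemsa staining. Run in triplicate.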

Leishmania donovani [4] = experiment: Antileishmanial activity against promastigote forms of Leishmania donovani MHOM/ET/67/HU3 after 3 days by MTT assay; assay type: functional, organism-based; details: MHOM/ET/67/HU3, 72 h
Outline: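 Log-phase promastigotes at 10^6 cells/mL in supplemented M-199. Serial dilutions gave final concentrations of 100 µM to 50 nM, in triplicate. Incubated 3 days at 27 °C, dark, 5% CO2. Viability read by MTT reduction, with Triton X100/HCl lysis and absorbance at 570 nm. IC50 ± SD.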

Mus musculus = experiment: Toxicity in chloroquine-sensitive Plasmodium berghei NK-173 infected Swiss albino mouse assessed as mortality at 100 mg/kg, ip administered 4 times per day for 3 days measured up to 4 days; assay type: organism-based; parameters: dose 100 mg/kg, route intraperitoneal; details: in vivo
Outline: (§1)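 Female Swiss albino mice (18–20 g) were infected i.v. on day 0 with 10^6 parasitized RBC in 0.2 ml PBS from a donor mouse, in groups of 10. Dosing was i.p. over days 0–3 and stopped if toxicity appeared. Chloroquine control was 100 µmoles/kg. Giemsa tail smears and RBC counts were taken on days 4, 7, 8, 9, 10 and 14. Mice were followed for deaths.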

Plasmodium berghei [5] = experiment: Antimalarial activity against chloroquine-sensitive Plasmodium berghei NK-173 infected in Swiss albino mouse assessed as quantal survival at 100 mg/kg, ip administered 4 times per day for 3 days measured on day 14; assay type: functional, organism-based; parameters: dose 100 mg/kg; outline: as §1
Plasmodium berghei [6] = experiment: Antimalarial activity against chloroquine-sensitive Plasmodium berghei NK-173 infected in Swiss albino mouse assessed as quantal survival at 100 mg/kg, ip administered 4 times per day for 3 days measured on day 10; assay type: functional, organism-based; parameters: dose 100 mg/kg; outline: as §1
Plasmodium berghei [7] = experiment: Antimalarial activity against chloroquine-sensitive Plasmodium berghei NK-173 infected in Swiss albino mouse assessed as quantal survival at 100 mg/kg, ip administered 4 times per day for 3 days measured on day 8; assay type: functional, organism-based; parameters: dose 100 mg/kg; outline: as §1
Plasmodium berghei [8] = experiment: Antimalarial activity against chloroquine-sensitive Plasmodium berghei NK-173 infected in Swiss albino mouse assessed as quantal survival at 100 mg/kg, ip administered 4 times per day for 3 days measured on day 7; assay type: functional, organism-based; parameters: dose 100 mg/kg; outline: as §1
Plasmodium berghei [9] = experiment: Antimalarial activity against chloroquine-sensitive Plasmodium berghei NK-173 infected in Swiss albino mouse assessed as host survival at 100 mg/kg, ip administered 4 times per day for 3 days measured on day 30; assay type: functional; details: NK-173, ip, route intraperitoneal; outline: as §1

`O=Cc1c2nc(c(-c3ccccc3)c3ccc(cc4nc(c(-c5ccccc5)c5ccc1[nH]5)C=C4)[nH]3)C=C2` gave an IC50 (Plasmodium falciparum) of over 20 µM, a CC50 at 120 h [1] of over 100 µM and a minimal effective concentration [2] of over 100 µM. For the same compound, the Activity (Leishmania donovani [3]) was “inactive” and the IC50 (Leishmania donovani [4]) was at least 100 µM.
In the case of `O=C1CC[C@@H](C(=O)O)N1` [PIDOLIC ACID], the Activity (Mus musculus) is reported as “Non-toxic”, the Survival (Plasmodium berghei [5]) is reported as “inactive” and the Survival (Plasmodium berghei [6]) is reported as “inactive”. The Survival (Plasmodium berghei [7]) was “Active”, the Survival (Plasmodium berghei [8]) was “Active” and the survival at 100 mg/kg (Plasmodium berghei [9]) was 0%.
Work on `C1=Cc2nc1cc1ccc([nH]1)c(-c1ccccc1)c1nc(cc3ccc([nH]3)c2-c2ccccc2)C=C1` yielded an IC50 (Plasmodium falciparum) of over 20 µM, a CC50 at 120 h [1] of over 100 µM and a minimal effective concentration [2] of over 100 µM. For the same compound, the Activity (Leishmania donovani [3]) was “inactive” and the IC50 (Leishmania donovani [4]) was at least 100 µM.

Source: ChEMBL document CHEMBL2417506, “Synthesis and antiprotozoal activity of original porphyrin precursors and derivatives” (Eur J Med Chem, 2013)
